Source: PubChem (several laboratories)
Rad51 HR inh = blocks human Rad51 in homologous recombination; hRad51 DNA strand exchange, fluorescence dequenching; inhibition, % at 10 µM; Q06609; AID 1385; 0.085% of 200,000 active;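 active means inhibition above 40% at the single screening dose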;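 further: 0% = DMSO control wells and 100% = blanks with heterologous ssDNA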
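Read-out basis: percent inhibition relative to plate controls and blanks / Assay system: human Rad51 nucleoprotein filaments preassembled on unlabelled ssDNA / Timing: filaments 15 min 37 °C, then compound 30 min / Control set: per-plate controls and blanks / Technique: fluorescence dequenching at 485/520 nm / Compound: 10 µM final, single point / Also added: Fluorescein- and BHQ1-tagged 47-mer duplex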
CHOP inh = CHOP inhibition in unfolded protein response; CHO-K1 CHOP-promoter luciferase, tunicamycin-induced, 15-18 h; inhibition, % at 10 µM; 3.8% of 220,000 active;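 active means compounds that reduced the stress-induced luciferase reporter signal by more than about 70% of percent inhibition, limit read from the data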;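 further: 0% = tunicamycin plus vehicle and 100% = wells without tunicamycin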
Arbovirus inh = antivirals against arbovirus infection; arbovirus infection cell-based antiviral screen; inhibition, % at 10 µM; 0.37% of 200,000 active; AID 1251; in the data active means inhibition above about 30%
PKD1 inh = PKD1 (human) kinase inhibition | 0.056% of 200,000 active | PKD1 kinase fluorescence polarization assay | inhibition, % (test concentration not listed) | Q15139
Target sequence (Q15139 whole entry, looked up): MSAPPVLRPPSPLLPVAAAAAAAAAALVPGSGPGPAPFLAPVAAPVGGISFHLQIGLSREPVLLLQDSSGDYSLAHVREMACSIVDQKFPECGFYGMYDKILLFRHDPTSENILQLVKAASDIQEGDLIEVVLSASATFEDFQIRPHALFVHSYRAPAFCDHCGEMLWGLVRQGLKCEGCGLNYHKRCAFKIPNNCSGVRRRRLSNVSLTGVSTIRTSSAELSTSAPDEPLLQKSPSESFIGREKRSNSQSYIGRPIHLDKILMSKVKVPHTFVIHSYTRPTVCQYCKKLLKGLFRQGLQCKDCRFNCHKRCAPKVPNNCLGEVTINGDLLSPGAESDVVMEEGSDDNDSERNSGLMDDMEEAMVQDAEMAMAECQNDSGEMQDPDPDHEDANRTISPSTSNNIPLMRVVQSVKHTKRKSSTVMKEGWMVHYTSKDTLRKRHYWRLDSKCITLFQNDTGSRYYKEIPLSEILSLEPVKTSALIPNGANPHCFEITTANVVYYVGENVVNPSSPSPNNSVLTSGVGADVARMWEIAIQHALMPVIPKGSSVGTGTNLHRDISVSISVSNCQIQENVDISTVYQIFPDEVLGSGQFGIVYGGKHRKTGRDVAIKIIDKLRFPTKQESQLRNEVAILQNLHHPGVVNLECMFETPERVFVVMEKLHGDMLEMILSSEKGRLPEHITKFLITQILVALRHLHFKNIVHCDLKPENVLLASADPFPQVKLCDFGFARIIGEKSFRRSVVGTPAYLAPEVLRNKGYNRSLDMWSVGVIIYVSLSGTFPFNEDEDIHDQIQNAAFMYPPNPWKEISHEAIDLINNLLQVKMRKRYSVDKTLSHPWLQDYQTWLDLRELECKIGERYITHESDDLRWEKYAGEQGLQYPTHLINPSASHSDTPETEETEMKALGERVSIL
Wee1 degr inh = human Wee1 degradation inhibition, primary screen; HeLa Luc-Wee1K328M stability, luciferase luminescence; 100% = proteasome inhibitor MG132 effect; reporter increase, % at 5 µM; 1.2% of 220,000 active;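 active means activation above the mean of all tested compounds plus 3 SD, set per screening run, cut at about 8.8% in these data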;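 further: cells exposed to compound for 20 h before luminescence read; 0% = DMSO alone and 100% = MG132 at 30 µM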
L major viab = reduces viability of Leishmania major promastigotes; inhibition, % at 10 µM; 9% of 200,000 active; AID 1063; resazurin fluorescence viability;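 further: promastigotes grown with compound for 44 hours at 28 °C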
An asterisk follows results filed as active. Most compounds without a hit are left out; they make up all but 12% or so of the library. Unless noted, no stated cut-off is given here; in the data, active means inhibition above about 50%; inactive means the rest.

How did CCN(CC)S(=O)(=O)c1ccc(OC)c(NC(=O)c2ccc([N+](=O)[O-])cc2)c1 do in these assays?
Rad51 HR inh: 3; CHOP inh: 15; Arbovirus inh: 1; PKD1 inh: -6; Wee1 degr inh: -2; L major viab: 3

What do the screens show for `CCNC(=S)N/N=C/c1cc(C)n(-c2ccc(Cl)cc2)c1C`?
Rad51 HR inh: 0; CHOP inh: 7; Arbovirus inh: 1; PKD1 inh: 1; Wee1 degr inh: 1; L major viab: 28

What do the screens show for `O=S(=O)(c1cccc2cccnc12)N1CCN(Cc2ccccc2)CC1`?
Rad51 HR inh: -9; CHOP inh: -10; Arbovirus inh: 0; PKD1 inh: -7; Wee1 degr inh: -1; L major viab: -6

How did CCn1c(=O)c(C(=O)CN2CCN(S(=O)(=O)c3ccc(C)cc3C)CC2)c(N)n(Cc2ccccc2)c1=O do in these assays?
CHOP inh: 61; Arbovirus inh: -21; PKD1 inh: 16; Wee1 degr inh: 2; L major viab: 58*

What do the screens show for `CC(=O)C1C(c2ccc(Br)cc2)C2C(C)=NN=C2CC1(C)O` (stereo not drawn)?
Rad51 HR inh: -2; CHOP inh: 1; Arbovirus inh: -1; PKD1 inh: 1; Wee1 degr inh: 0; L major viab: -8

How did COc1cc(CN2CCC(C(=O)N3CCN(c4ccccc4F)CC3)CC2)cc(OC)c1OC do in these assays?
Rad51 HR inh: 4; CHOP inh: -2; Arbovirus inh: -8; PKD1 inh: -2; Wee1 degr inh: -2; L major viab: 83*

Results for CC1COC(=O)C(NNc2ccc(Cl)c(Cl)c2)=N1 (stereo not drawn) ?
Rad51 HR inh: -4; CHOP inh: 19; Arbovirus inh: -24; PKD1 inh: 7; Wee1 degr inh: 0; L major viab: 100*

What do the screens show for `Cc1ccc(SCC(=O)Nc2cccc(-c3nnc(-c4ccco4)o3)c2)cc1`?
Rad51 HR inh: -5; CHOP inh: 71*; Arbovirus inh: -4; PKD1 inh: -12; Wee1 degr inh: 2; L major viab: 17

Results for CCN(CC)S(=O)(=O)c1ccc(N2CCCC2)c(C(=O)Nc2ccc(OC)c(Cl)c2)c1 ?
Rad51 HR inh: 1; CHOP inh: 31; Arbovirus inh: 2; PKD1 inh: -5; Wee1 degr inh: -2; L major viab: 91*

Results for O=C(Nc1nc2ccc(F)cc2s1)C1CCN(S(=O)(=O)c2cc([N+](=O)[O-])ccc2Cl)CC1 ?
Rad51 HR inh: -4; CHOP inh: 90*; Arbovirus inh: -6; PKD1 inh: -10; Wee1 degr inh: -3; L major viab: 99*

What do the screens show for `CCOc1ccc(C(=O)NC(=S)Nc2cccc(S(=O)(=O)NC3=NCCC3)c2)cc1`?
Rad51 HR inh: -3; CHOP inh: -42; Arbovirus inh: -18; PKD1 inh: 6; Wee1 degr inh: 9.5*; L major viab: 0

What do the screens show for `O=C(N/N=C/c1cccnc1)c1ccc(CN2c3cccc4cccc(c34)S2(=O)=O)cc1`?
Rad51 HR inh: 1; CHOP inh: 9; Arbovirus inh: 8; PKD1 inh: -4; Wee1 degr inh: 0; L major viab: -2

How did O=C(CN1C(=O)C2CCCCC2C1=O)N1CCN(c2ccccc2)CC1 (stereo not drawn) do in these assays?
Rad51 HR inh: -5; CHOP inh: -5; Arbovirus inh: 3; PKD1 inh: -4; Wee1 degr inh: -3; L major viab: -2

What do the screens show for `CCN(CC)Cc1c(O)ccc2occ(C(=O)c3ccc(OC)cc3)c12`?
Rad51 HR inh: 5; CHOP inh: 6; Arbovirus inh: 1; PKD1 inh: -11; Wee1 degr inh: 1; L major viab: 88*

What do the screens show for `CN1C(C(=O)NCc2ccc(OC(F)(F)F)cc2)CC2Cn3c(nc4cc5ccccc5cc43)C21` (stereo not drawn)?
Rad51 HR inh: -4; CHOP inh: 12

How did O=C1/C(=C/c2cccnc2)Sc2ccccc21 do in these assays?
Rad51 HR inh: -3; CHOP inh: 17; Arbovirus inh: 0; PKD1 inh: 0; Wee1 degr inh: 1; L major viab: 83*

How did CC(C)c1nc(SCC(=O)N2CC(=O)Nc3ccccc32)c2ccccc2n1 do in these assays?
Rad51 HR inh: 3; CHOP inh: 41; Arbovirus inh: -2; PKD1 inh: -1; Wee1 degr inh: -4; L major viab: 26

Results for O=C1CSC(=Nc2ccccc2)N1Cc1ccccc1 ?
Rad51 HR inh: 23; CHOP inh: 5; Arbovirus inh: 3; PKD1 inh: 3; Wee1 degr inh: 0; L major viab: 5

Results for CN(C)c1nc(Oc2ccc(C(=O)OCC(=O)Nc3ccccc3)cc2)nc(N(C)C)n1 ?
Rad51 HR inh: 2; CHOP inh: 19; Arbovirus inh: 9; PKD1 inh: 1; Wee1 degr inh: 9.1*; L major viab: -7

How did COc1cc(/C=N/OCC(=O)Nc2cc(C)on2)ccc1OCc1ccccc1 do in these assays?
Rad51 HR inh: -11; CHOP inh: 1; Arbovirus inh: -4; PKD1 inh: -8; Wee1 degr inh: 4; L major viab: 64*

What do the screens show for `CN(C)/N=C/C=C1\CC/C(=C\c2ccc(Br)cc2)C1=O`?
CHOP inh: -20; Arbovirus inh: 2; PKD1 inh: -1; Wee1 degr inh: 0; L major viab: 77*

What do the screens show for `CC(=O)c1cccc(NC(=O)c2ccc(-c3ccccc3[N+](=O)[O-])o2)c1`?
Rad51 HR inh: 11; CHOP inh: -15; Arbovirus inh: -7; PKD1 inh: 12; Wee1 degr inh: 1; L major viab: 75*

What do the screens show for `CCOC(=O)N1CCN(Cc2ccc(O)c3ncccc23)CC1`?
Rad51 HR inh: -6; CHOP inh: 7; Arbovirus inh: -10; PKD1 inh: 5; Wee1 degr inh: -1; L major viab: 0

Results for COC(=O)c1cc(=O)n(Cc2ccc(OC)cc2)c(=NCc2ccc(OC)cc2)s1 ?
Rad51 HR inh: -3; CHOP inh: -27; Arbovirus inh: 9; PKD1 inh: -1; Wee1 degr inh: 3; L major viab: 7

What do the screens show for `CCN(CC)C(=O)CSc1nnc([C@@H](N)C(C)C)o1`?
Rad51 HR inh: 1; CHOP inh: 11; Wee1 degr inh: 4

How did C=CCN1C(=O)/C(=C/C=C2/N(CC)c3ccc(S(=O)(=O)N(C)C)cc3N2CC)SC1=S do in these assays?
Rad51 HR inh: -276; CHOP inh: -9; Arbovirus inh: 2; PKD1 inh: -6; Wee1 degr inh: 4; L major viab: 3

What do the screens show for `Cc1n[nH]c(C)c1CCC(=O)N/N=C/c1cccs1`?
Rad51 HR inh: -11; CHOP inh: -5; Wee1 degr inh: 2

How did CCc1nnc(NS(=O)(=O)c2ccc(NC(=O)c3cccc(Cl)c3)cc2)s1 do in these assays?
Rad51 HR inh: 1; CHOP inh: 10; Arbovirus inh: 5; PKD1 inh: -1; Wee1 degr inh: -1; L major viab: -9

Results for COc1ccc(CNc2nc3c(c(=O)n(Cc4ccc(Br)cc4)c(=O)n3C)n2C)cc1 ?
Rad51 HR inh: -6; CHOP inh: 73*; Arbovirus inh: -5; PKD1 inh: 7; Wee1 degr inh: 0; L major viab: -3

Results for O=C(CN1CCCCC1)Nc1ccc(F)c(Cl)c1 ?
Rad51 HR inh: 1; CHOP inh: 9; Arbovirus inh: -6; PKD1 inh: 10; Wee1 degr inh: 1; L major viab: -6

How did CC1(C)CC(=O)C=C(NCc2ccco2)C1 do in these assays?
Rad51 HR inh: 4; PKD1 inh: -4; Wee1 degr inh: 0; L major viab: -1
